Results taken from ChEMBL document CHEMBL1629465, “Efficient synthesis of novel 1,2,4-triazole fused acyclic and 21-28 membered macrocyclic and/or lariat macrocyclic oxaazathia crown compounds with potential antimicrobial activity” (2010).
Converted amounts (≈) assume the structure as drawn.

Key:
Assay type in all cases: functional
Penicillium italicum [1] = experiment: Antimicrobial activity against Penicillium italicum RCMB 001018 by twofold serial dilution method
In short: (§1)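 MIC was determined by further twofold serial dilution across twelve levels, from 1000 down to 0.49. Strains were the same bacterial, yeast and fungal RCMB isolates used in the diffusion screen.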

Aspergillus fumigatus [2] = experiment: Antimicrobial activity against Aspergillus fumigatus RCMB 002008 at 1 mg/ml by agar diffusion technique; settings: read-out: DIZ
In short: (§2)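 Agar well diffusion. Test compounds and reference standard drugs were diluted to 5.0, 2.5 and 1.0 mg/mL and applied to 0.6 cm wells. Inhibition zone beyond the control was scored as 0 (no inhibition), + (0.1–0.5 cm), ++ (0.6–1.0 cm) or +++ (1.0–1.5 cm).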

[3] = system: Syncephalastrum racemosum; experiment: Antimicrobial activity against Syncephalastrum racemosum RCMB 016001 at 2.5 mg/ml by agar diffusion technique; settings: read-out: DIZ; in short: as §2
Pseudomonas aeruginosa [4] = experiment: Antimicrobial activity against Pseudomonas aeruginosa RCMB 102002 at 1 mg/ml by agar diffusion technique; settings: read-out: DIZ; in short: as §2
Bacillus subtilis [5] = experiment: Antimicrobial activity against Bacillus subtilis RCMB 101001 by twofold serial dilution method; in short: as §1
Bacillus subtilis [6] = experiment: Antimicrobial activity against Bacillus subtilis RCMB 101001 at 1 mg/ml by agar diffusion technique; settings: read-out: DIZ; in short: as §2
Staphylococcus aureus [7] = experiment: Antimicrobial activity against Staphylococcus aureus RCMB 106001 at 1 mg/ml by agar diffusion technique; settings: read-out: DIZ; in short: as §2
Escherichia coli [8] = experiment: Antimicrobial activity against Escherichia coli RCMB 103001 at 2.5 mg/ml by agar diffusion technique; settings: read-out: DIZ; in short: as §2
Candida albicans [9] = experiment: Antimicrobial activity against Candida albicans RCMB 005003 at 5 mg/ml by agar diffusion technique; settings: read-out: DIZ; in short: as §2
Aspergillus fumigatus [10] = experiment: Antimicrobial activity against Aspergillus fumigatus RCMB 002008 at 2.5 mg/ml by agar diffusion technique; settings: read-out: DIZ; in short: as §2
Escherichia coli [11] = experiment: Antimicrobial activity against Escherichia coli RCMB 103001 at 1 mg/ml by agar diffusion technique; settings: read-out: DIZ; in short: as §2
[12] = system: Syncephalastrum racemosum; experiment: Antimicrobial activity against Syncephalastrum racemosum RCMB 016001 at 1 mg/ml by agar diffusion technique; settings: read-out: DIZ; in short: as §2
Pseudomonas aeruginosa [13] = experiment: Antimicrobial activity against Pseudomonas aeruginosa RCMB 102002 at 5 mg/ml by agar diffusion technique; settings: read-out: DIZ; in short: as §2
Aspergillus fumigatus [14] = experiment: Antimicrobial activity against Aspergillus fumigatus RCMB 002008 by twofold serial dilution method; in short: as §1
Staphylococcus aureus [15] = experiment: Antimicrobial activity against Staphylococcus aureus RCMB 106001 at 2.5 mg/ml by agar diffusion technique; settings: read-out: DIZ; in short: as §2
Penicillium italicum [16] = experiment: Antimicrobial activity against Penicillium italicum RCMB 001018 at 1 mg/ml by agar diffusion technique; settings: read-out: DIZ; in short: as §2
[17] = system: Syncephalastrum racemosum; experiment: Antimicrobial activity against Syncephalastrum racemosum RCMB 016001 by twofold serial dilution method; in short: as §1
Candida albicans [18] = experiment: Antimicrobial activity against Candida albicans RCMB 005003 at 1 mg/ml by agar diffusion technique; settings: read-out: DIZ; in short: as §2
Penicillium italicum [19] = experiment: Antimicrobial activity against Penicillium italicum RCMB 001018 at 2.5 mg/ml by agar diffusion technique; settings: read-out: DIZ; in short: as §2
Bacillus subtilis [20] = experiment: Antimicrobial activity against Bacillus subtilis RCMB 101001 at 2.5 mg/ml by agar diffusion technique; settings: read-out: DIZ; in short: as §2
Escherichia coli [21] = experiment: Antimicrobial activity against Escherichia coli RCMB 103001 by twofold serial dilution method; in short: as §1
Pseudomonas aeruginosa [22] = experiment: Antimicrobial activity against Pseudomonas aeruginosa RCMB 102002 at 2.5 mg/ml by agar diffusion technique; settings: read-out: DIZ; in short: as §2
Staphylococcus aureus [23] = experiment: Antimicrobial activity against Staphylococcus aureus RCMB 106001 at 5 mg/ml by agar diffusion technique; settings: read-out: DIZ; in short: as §2
Candida albicans [24] = experiment: Antimicrobial activity against Candida albicans RCMB 005003 at 2.5 mg/ml by agar diffusion technique; settings: read-out: DIZ; in short: as §2
Aspergillus fumigatus [25] = experiment: Antimicrobial activity against Aspergillus fumigatus RCMB 002008 at 5 mg/ml by agar diffusion technique; settings: read-out: DIZ; in short: as §2
Bacillus subtilis [26] = experiment: Antimicrobial activity against Bacillus subtilis RCMB 101001 at 5 mg/ml by agar diffusion technique; settings: read-out: DIZ; in short: as §2
Candida albicans [27] = experiment: Antimicrobial activity against Candida albicans RCMB 005003 by twofold serial dilution method; in short: as §1
Staphylococcus aureus [28] = experiment: Antimicrobial activity against Staphylococcus aureus RCMB 106001 by twofold serial dilution method; in short: as §1
Pseudomonas aeruginosa [29] = experiment: Antimicrobial activity against Pseudomonas aeruginosa RCMB 102002 by twofold serial dilution method; in short: as §1
[30] = system: Syncephalastrum racemosum; experiment: Antimicrobial activity against Syncephalastrum racemosum RCMB 016001 at 5 mg/ml by agar diffusion technique; settings: read-out: DIZ; in short: as §2
Penicillium italicum [31] = experiment: Antimicrobial activity against Penicillium italicum RCMB 001018 at 5 mg/ml by agar diffusion technique; settings: read-out: DIZ; in short: as §2
Escherichia coli [32] = experiment: Antimicrobial activity against Escherichia coli RCMB 103001 at 5 mg/ml by agar diffusion technique; settings: read-out: DIZ; in short: as §2
[33] = Escherichia coli, RCMB 103001, read-out: MIC

Row | SMILES | zone of inhibition at 1000 µg/mL (Aspergillus fumigatus [2]) | zone of inhibition at 2500 µg/mL [3] | zone of inhibition at 1000 µg/mL (Pseudomonas aeruginosa [4]) | zone of inhibition at 1000 µg/mL (Bacillus subtilis [6]) | zone of inhibition at 1000 µg/mL (Staphylococcus aureus [7]) | zone of inhibition at 2500 µg/mL (Escherichia coli [8]) | zone of inhibition at 5000 µg/mL (Candida albicans [9]) | zone of inhibition at 2500 µg/mL (Aspergillus fumigatus [10]) | zone of inhibition at 1000 µg/mL (Escherichia coli [11]) | zone of inhibition at 1000 µg/mL [12] | zone of inhibition at 5000 µg/mL (Pseudomonas aeruginosa [13]) | zone of inhibition at 2500 µg/mL (Staphylococcus aureus [15]) | zone of inhibition at 1000 µg/mL (Penicillium italicum [16]) | zone of inhibition at 1000 µg/mL (Candida albicans [18]) | zone of inhibition at 2500 µg/mL (Penicillium italicum [19]) | zone of inhibition at 2500 µg/mL (Bacillus subtilis [20]) | zone of inhibition at 2500 µg/mL (Pseudomonas aeruginosa [22]) | zone of inhibition at 5000 µg/mL (Staphylococcus aureus [23]) | zone of inhibition at 2500 µg/mL (Candida albicans [24]) | zone of inhibition at 5000 µg/mL (Aspergillus fumigatus [25]) | other results
1 | OC(COc1ccccc1/C=N\n1c(-c2cccnc2)n[nH]c1=S)COc1ccccc1/C=N\n1c(-c2cccnc2)n[nH]c1=S | 0 mm | 1 mm | 0 mm | 1 mm | 0 mm | 1 mm | 0 mm | 0 mm | 0 mm | 0 mm | 0 mm | 0 mm | 6 mm | 0 mm | 6 mm | 1 mm | 0 mm | 0 mm | 0 mm |  | MIC (Penicillium italicum [1]): 250 µg/mL (≈ 384 µM); MIC (Bacillus subtilis [5]): 250 µg/mL (≈ 384 µM); MIC (Bacillus subtilis [5]; Bacillus subtilis, RCMB 101001, read-out: MIC): 250 µg/mL (≈ 384 µM); MIC (Aspergillus fumigatus [14]): 250 µg/mL (≈ 384 µM); MIC (Aspergillus fumigatus [14]; Aspergillus fumigatus, RCMB 002008, read-out: MIC): 250 µg/mL (≈ 384 µM); MIC [17]: 250 µg/mL (≈ 384 µM); MIC ([17]; Syncephalastrum racemosum, RCMB 016001, read-out: MIC): 250 µg/mL (≈ 384 µM); MIC (Escherichia coli [21]): 250 µg/mL (≈ 384 µM); MIC (Escherichia coli [21]; [33]): 250 µg/mL (≈ 384 µM)
2 | C1=N\n2c(nnc2-c2cccnc2)SCCCCSc2nnc(-c3cccnc3)n2/N=C\c2ccccc2OCCCCOc2ccccc2/1 | 0 mm | 0 mm | 0 mm | 0 mm | 1 mm | 1 mm |  | 0 mm | 1 mm | 0 mm |  | 1 mm | 0 mm | 0 mm | 0 mm | 0 mm | 0 mm |  | 1 mm | 0 mm | zone of inhibition at 5000 µg/mL (Bacillus subtilis [26]): 0 mm; MIC (Candida albicans [27]): 250 µg/mL (≈ 356 µM); MIC (Candida albicans [27]; Candida albicans, RCMB 005003, read-out: MIC): 250 µg/mL (≈ 356 µM); MIC (Staphylococcus aureus [28]): 250 µg/mL (≈ 356 µM); MIC (Staphylococcus aureus [28]; Staphylococcus aureus, RCMB 106001, read-out: MIC): 250 µg/mL (≈ 356 µM); MIC (Escherichia coli [21]; [33]): 250 µg/mL (≈ 356 µM); MIC (Pseudomonas aeruginosa [29]): 250 µg/mL (≈ 356 µM); MIC (Pseudomonas aeruginosa [29]; Pseudomonas aeruginosa, RCMB 102002, read-out: MIC): 250 µg/mL (≈ 356 µM); zone of inhibition at 5000 µg/mL [30]: 0 mm
3 | OC1COc2ccccc2CNn2c(nnc2-c2cccnc2)SCCCSc2nnc(-c3cccnc3)n2NCc2ccccc2OC1 | 0 mm | 0 mm | 0 mm | 1 mm | 0 mm | 0 mm | 0 mm | 0 mm | 0 mm | 0 mm | 0 mm | 0 mm | 0 mm | 0 mm | 0 mm | 6 mm | 0 mm | 0 mm | 0 mm | 0 mm | zone of inhibition at 5000 µg/mL (Bacillus subtilis [26]): 6 mm; zone of inhibition at 5000 µg/mL (Penicillium italicum [31]): 0 mm; zone of inhibition at 5000 µg/mL [30]: 0 mm; zone of inhibition at 5000 µg/mL (Escherichia coli [32]): 0 mm
4 | O=C(N[C@H](CO)[C@H](O)c1ccc([N+](=O)[O-])cc1)C(Cl)Cl [CHLORAMPHENICOL] | 6 mm | 10 mm | 6 mm | 6 mm | 6 mm | 6 mm | 6 mm | 10 mm | 6 mm | 10 mm | 10 mm | 6 mm | 6 mm | 6 mm | 10 mm | 10 mm | 10 mm | 6 mm | 6 mm | 10 mm | zone of inhibition at 5000 µg/mL (Bacillus subtilis [26]): 10 mm; zone of inhibition at 5000 µg/mL (Penicillium italicum [31]): 10 mm; zone of inhibition at 5000 µg/mL [30]: 10 mm; zone of inhibition at 5000 µg/mL (Escherichia coli [32]): 6 mm
5 | CN(C/C=C/C#CC(C)(C)C)Cc1cccc2ccccc12 [TERBINAFINE] | 6 mm | 10 mm | 6 mm | 6 mm | 6 mm | 6 mm | 6 mm | 10 mm | 6 mm | 10 mm | 10 mm | 6 mm | 6 mm | 6 mm | 10 mm | 10 mm | 10 mm | 6 mm | 6 mm | 10 mm | zone of inhibition at 5000 µg/mL (Bacillus subtilis [26]): 10 mm; zone of inhibition at 5000 µg/mL (Penicillium italicum [31]): 10 mm; zone of inhibition at 5000 µg/mL [30]: 10 mm; zone of inhibition at 5000 µg/mL (Escherichia coli [32]): 6 mm
